Assays:
[1] = Apparent permeability across apical to basolateral side in human Caco-2 cells at 50 uM incubated for 120 mins by LC/MS/MS analysis
[2] = Half life in Sprague-Dawley rat at 3 mg/kg, po or 1 mg/kg, iv measured upto 24 hrs post dose by LC/MS/MS analysis; type: ADME, organism-based; conditions: in vivo
[3] = Volume of distribution at steady state in Sprague-Dawley rat at 3 mg/kg, po or 1 mg/kg, iv measured upto 24 hrs post dose by LC/MS/MS analysis; type: ADME, organism-based; conditions: in vivo
[4] = molecular target: T1, Activin receptor type-1 (Homo sapiens, UniProt Q04771); assay: Inhibition of human recombinant N-terminal GST tagged ALK2 (147 to end residues) expressed in baculovirus infected in Sf9 cells assessed as loss of peptide phosphorylation activity using peptide substrate in presence of ATP and measured after 3 hrs by HTRF assay
T1 sequence (Q04771 whole entry): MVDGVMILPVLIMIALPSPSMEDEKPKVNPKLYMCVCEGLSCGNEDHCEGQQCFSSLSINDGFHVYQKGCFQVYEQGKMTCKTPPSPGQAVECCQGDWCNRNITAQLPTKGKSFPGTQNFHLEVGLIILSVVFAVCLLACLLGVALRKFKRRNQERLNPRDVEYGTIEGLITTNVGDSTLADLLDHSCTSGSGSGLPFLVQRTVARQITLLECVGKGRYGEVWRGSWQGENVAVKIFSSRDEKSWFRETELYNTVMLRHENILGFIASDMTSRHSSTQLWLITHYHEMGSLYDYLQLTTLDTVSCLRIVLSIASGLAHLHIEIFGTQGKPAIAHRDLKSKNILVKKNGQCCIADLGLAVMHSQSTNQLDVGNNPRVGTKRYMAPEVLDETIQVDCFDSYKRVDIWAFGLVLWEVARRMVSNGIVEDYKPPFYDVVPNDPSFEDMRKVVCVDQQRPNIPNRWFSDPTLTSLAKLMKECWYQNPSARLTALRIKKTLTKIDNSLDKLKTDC
Outline: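 HTRF activity assay measuring loss of ALK2 phosphorylation of a peptide substrate. IC50 values were determined.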

[5] = Metabolic stability in human liver microsomes assessed as intrinsic clearance at 1uM and measured upto 30 mins in presence of NADPH by LC/MS analysis; type: ADME, Microsome; conditions: read-out: CLH (converted)
[6] = Cmax in Sprague-Dawley rat at 3 mg/kg, po measured upto 24 hrs post dose by LC/MS/MS analysis; type: ADME, organism-based; parameters: dose 3 mg/kg, time < 24 hrs, route po; conditions: in vivo
[7] = molecular target: T2, Hepcidin (Homo sapiens, UniProt P81172); assay: Inhibition of Hepcidin in human Huh-7 cells assessed as inhibition of BMP-7 induced hepcidin production incubated for 16 to 24 hrs by ELISA method; type: cell-based
T2 sequence (P81172 whole entry): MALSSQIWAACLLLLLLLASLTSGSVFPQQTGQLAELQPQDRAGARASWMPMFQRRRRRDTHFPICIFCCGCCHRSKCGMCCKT
Outline: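 Huh7 liver cells were stimulated with BMP7. Inhibition of secreted hepcidin was measured and an IC50 was derived.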

[8] = Oral bioavailability in Sprague-Dawley rat at 3 mg/kg measured upto 24 hrs post dose by LC/MS/MS analysis; type: ADME, organism-based; conditions: in vivo
[9] = Protein binding in human plasma assessed as free fraction measured after 2 hrs by LC-MS/MS analysis; type: ADME, cell-free
[10] = molecular target: T1, Activin receptor type-1; assay: Inhibition of ALK2 in human HeLa cells assessed as reduction in BMP-7 induced SMAD1 phosphorylation incubated for 1 hr followed BMP-7 stimulation for 30 mins by HTRF assay; type: cell-based
Outline: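 HeLa cells were stimulated with BMP7. Inhibition of BMP7-induced SMAD1 phosphorylation was read by HTRF and an IC50 was derived.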

[11] = AUC infinity in Sprague-Dawley rat at 3 mg/kg, po measured upto 24 hrs post dose by LC/MS/MS analysis; type: ADME, organism-based; parameters: time < 24 hrs, dose 3 mg/kg, route po; conditions: in vivo

Row | Compound | IC50 [4] | IC50 [10] | also measured
1 | C[C@@H]1CN(c2ccc(-c3n[nH]c4cnc(N5CCCCC5)cc34)cn2)CCN1 | 77 nM | – | –
2 | CC(C)C(=O)N1C[C@@H](C)N(c2ncc3[nH]nc(-c4ccc(N5CCN[C@H](C)C5)nc4)c3n2)[C@@H](C)C1 | 8 nM | 661 nM | –
3 | CC1CCCCN1c1ncc2[nH]nc(-c3ccc(N4CCN[C@H](C)C4)nc3)c2n1 (stereo partly drawn) | 8.1 nM | – | –

These reach a lower IC50 [4]. Values come first.

Row | IC50 [4] | IC50 [10] | Compound | also measured
4 | 7.3 nM | 346 nM | COCC(=O)N1C[C@@H](C)N(c2ncc3[nH]nc(-c4ccc(N5CCN[C@H](C)C5)nc4)c3n2)[C@@H](C)C1 | –
5 | 6.4 nM | 350 nM | C[C@@H]1CN(c2ccc(-c3n[nH]c4cnc(N5[C@H](C)CN(C(=O)N(C)C)C[C@@H]5C)nc34)cn2)CCN1 | –
6 | 2.5 nM | 384 nM | C[C@@H]1CN(c2ccc(-c3n[nH]c4cnc(N5[C@H](C)CCC[C@@H]5C)nc34)cn2)CCN1 | –
7 | 1.3 nM | 119 nM | COC(=O)N1C[C@@H](C)N(c2ncc3[nH]nc(-c4ccc(N5CCN(C)CC5)c(F)c4)c3n2)[C@@H](C)C1 | –
8 | 0.85 nM | 27 nM | COC(=O)N1C[C@@H](C)N(c2ncc3[nH]nc(-c4ccc(N5CCN[C@H](C)C5)nc4)c3n2)[C@@H](C)C1 | Papp A→B at 2 h, 50 µM [1]: 0.6 ×10⁻⁶ cm/s; half-life [2]: 3.1 h; Vdss [3]: 21.9 L/kg; CLint scaled at 1 µM [5]: 15 mL/min/kg; Cmax [6]: 75 nM; IC50 [7]: 7.3 nM; bioavailability [8]: 49%; fraction unbound at 2 h [9]: 0.099; AUC(0-inf) [11]: 0.441 µM·h
